An excerpt weighted towards active compounds, which were near 1.9% of everything screened.
proCasp7 act: procaspase-7 activators, primary screen, counter-screen for procaspase-3 activator project, biochemical, absorbance, HTS, human; Caspase-7 (Homo sapiens), P55210; recombinant procaspase-7, Ac-DEVD-pNA absorbance 405 nm; D23A/D198A/D206A triple mutant, cannot self-cleave; scale: DMSO 0, 5 µM enzyme 100; activation, % at 8.5 µM; 0.093% of 330,000 active;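 active = percent activation above the screen-wide mean plus 3 SD, cut at about 25% in these data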
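Assay system: Uncleavable procaspase-7 mutant enzyme | Input: 2 µM procaspase-7 mutant as dispensed | Timing: 1 h compound preincubation, 2 h substrate cleavage, 25 °C | Repeats: One well per compound | Control set: DMSO wells as 0%, DMSO with 5 µM added PC-7 as 100% | Technique: Epi-absorbance of released pNA at 405 nm, two timepoints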
Neddylation inh: inhibitors of cullin neddylation, primary screen, biochemical, TR-FRET, uHTS, NAE and Ubc12; NEDD8-conjugating enzyme Ubc12 (Homo sapiens) + NEDD8-activating enzyme E1 regulatory …; inhibition, % at 25 µM; 0.58% of 360,000 active; AID 651699, 2012; in the data active = inhibition above about 36%
Target sequence (P61081 whole entry, looked up): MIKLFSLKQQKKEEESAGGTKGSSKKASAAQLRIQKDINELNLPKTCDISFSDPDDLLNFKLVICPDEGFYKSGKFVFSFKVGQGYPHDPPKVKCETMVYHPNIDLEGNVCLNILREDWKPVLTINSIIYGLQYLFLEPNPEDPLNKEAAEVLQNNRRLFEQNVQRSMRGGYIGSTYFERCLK
Target sequence (Q13564 whole entry, looked up): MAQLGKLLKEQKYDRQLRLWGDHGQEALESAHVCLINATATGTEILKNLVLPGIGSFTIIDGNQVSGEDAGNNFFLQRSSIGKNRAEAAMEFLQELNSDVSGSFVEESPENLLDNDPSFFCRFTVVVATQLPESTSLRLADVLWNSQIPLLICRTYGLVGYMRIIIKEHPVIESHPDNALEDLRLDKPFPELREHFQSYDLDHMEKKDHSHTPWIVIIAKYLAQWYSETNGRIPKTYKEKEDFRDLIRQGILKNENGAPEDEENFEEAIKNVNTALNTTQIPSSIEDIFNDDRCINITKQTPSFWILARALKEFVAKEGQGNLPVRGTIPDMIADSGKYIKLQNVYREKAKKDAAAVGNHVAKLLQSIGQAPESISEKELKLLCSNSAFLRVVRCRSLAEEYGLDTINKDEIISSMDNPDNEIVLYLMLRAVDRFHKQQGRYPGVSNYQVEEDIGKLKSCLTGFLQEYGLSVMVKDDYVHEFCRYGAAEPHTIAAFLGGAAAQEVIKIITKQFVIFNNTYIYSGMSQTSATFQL
Calb FLC: C. albicans growth inhibition with fluconazole, primary screen, CaCi-2 strain, Alamar Blue fluorescence | C. albicans CaCi-2 + fluconazole, 48 h | growth inhibition, % (no concentration beside the values) | 0.57% of 300,000 active | AID 1979, 2009;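 active = growth inhibition above about 58% in most replicates, limit read from the data, passing the limit was not always enough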;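 also: all wells also contain fluconazole at 8 µg/ml as a sub-toxic cotreatment; 0% = median of DMSO wells and 100% = median of geldanamycin control wells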
HIF act: HIF pathway transcriptional activators, primary screen, cell-based, U2OS HRE-luciferase, luminescence; activation, % at 7.5 µM (by protocol); 0.32% of 300,000 active; U2OS HRE-luciferase reporter; normalized: DMSO 0%, desferrioxamine 100%;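 active = mean activation of at least 10% of the iron chelator positive control signal, with at least half of replicates also reaching 10%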
proCasp3 act: activators of human procaspase-3 D3A mutant, primary screen, biochemical, absorbance, PC-3 D3A mutant, single concentration | Caspase-3 (Homo sapiens), P42574 | recombinant procaspase-3 D3A, Ac-DEVD-pNA absorbance 405 nm | activation, % at 8.5 µM | 0.11% of 330,000 active | AID 463141, 2010;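 active = activation above the mean of all tested compounds plus 3 SD, cut at about 21% in these data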;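 also: 0% = DMSO alone and 100% = DMSO wells spiked with extra 5 µM PC-3 D3A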
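Evaluation: percent activation relative to control range; Material: Procaspase-3 D3A mutant, all three cleavage aspartates alanine; Compound: single dose, 8.5 µM nominal compound, 0.8% DMSO; Replication: one well per compound; Signal: absorbance at 405 nm, 0 and 120 min; Schedule: 1 h preincubation plus 2 h reaction at 25 °C.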
GAA850 FXN act: FXN promoter activators, primary screen, cell-based, luciferase luminescence, HEK293 lucGAA850. activation, % at 6 µM. HEK293 lucGAA850 FXN promoter luciferase reporter, 24 h; percent of 10 µM SAHA response. 0.56% of 360,000 active;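 active = activation above the average of all compounds screened plus 3 SD, cutoff fixed separately per campaign, cut at about 7.5% in these data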;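 also: 0% = DMSO wells and 100% = 10 µM SAHA wells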
GAA30 counter: GAA30 FXN promoter activators, confirmation, counter-screen for GAA850 frataxin promoter activator project, cell-based, luminescence, HEK293, lucGAA30, triplicate; 66% of 1,900 active; shares compounds with GAA850 FXN act; HEK293 lucGAA30 FXN promoter luciferase, 24 h; DMSO = 0%, 5 µM ipriflavone = 100%; activation, % at 6 µM;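 active = mean activation above the mean of solvent-only control wells plus 3 SD, cut at about 22% in these data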;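 also: counterscreen of GAA850 promoter hits where activity marks nonselective or luminescence artifacts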
GAA850 confirm: FXN GAA850 promoter activators in reporter cells, confirmation, cell-based, luminescence, HEK293 lucGAA850, triplicate; 86% of 1,900 active; shares compounds with GAA850 FXN act; activation, % at 6 µM; HEK293 lucGAA850 FXN promoter luciferase reporter, 24 h; 100% = activation by SAHA;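 active = mean activation above a set limit taken from the primary screen, cut at about 8% in these data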;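 also: 0% = DMSO wells and 100% = 10 µM SAHA wells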
An asterisk follows results filed as active; ? = inconclusive; . = not tested or not shown.

SMILES	proCasp7 act	Neddylation inh	Calb FLC	HIF act	proCasp3 act	GAA850 FXN act	GAA30 counter	GAA850 confirm
Cc1cc(C)cc(N=Cc2ccc([N+](=O)[O-])s2)c1	13	-8	?	0	1	16*	1	6
CC[C@@]1(C(=O)OC)N[C@H](CN(C)C(=O)COc2ccccc2)[C@@H]2C(=O)N(Cc3ccccc3)C(=O)[C@@H]21	-8	4	.	.	-2	9.5*	18	7
COCCNc1nnc(SC(C)C(=O)Nc2ccc(-c3nc4ccc(C)cc4s3)cc2)s1 (stereo not drawn)	-14	.	50	5	7	8.8*	74*	29*
O=C(N/N=C/C(Br)=C\c1ccccc1)c1n[nH]c2c1CCC2	-18	-13	-7	12*	-1	17*	29*	68*
COc1cc(CNc2ccc3[nH]c(=O)[nH]c3c2)ccc1OCc1ccccc1Cl	-5	18	.	2	-12	7.9*	36*	20*
O=C1C=C(Nc2ccccc2)CC(c2ccccc2)C1 (stereo not drawn)	17	3	9	1	5	1	.	.
Cc1ccn2cc(-c3ccc(O)c(O)c3)nc2c1	-17	18	.	30*	-13	11*	127*	48*
NC(=O)NN=C1CCN2CCCc3cccc1c32	.	.	.	.	.	1	.	.
O=C(N/N=C/c1ccc(OC(=O)c2ccco2)cc1)c1ccccn1	-9	-19	42	1	0	7.8*	115*	33*
CCN1C[C@@H]2[C@@H]3C(=O)N(Cc4ccccc4)C(=O)[C@@H]3[C@](C)(C1=O)N2C(=O)c1ccc(Br)cc1	.	-15	.	.	.	-1	.	.
c1ccc(NCc2cccnc2)cc1	-4	0	.	.	-4	-3	.	.
NC(=S)NN=C1c2ccccc2-c2cc(Br)ccc21	.	-19	.	.	.	11*	17	14*
Oc1ccc(-c2csc(Nc3ccccn3)n2)cc1O	-25	-9	-11	5	-17	13*	96*	56*
Cc1ccc(S(=O)(=O)Cn2nnnc2C(C(C)C)N2CCc3ccccc3C2)cc1 (stereo not drawn)	-11	-9	3	0	2	10*	8	7.7*
O=C(Nc1ccccc1)c1cccc(=O)o1	6	-17	1	0	1	1	.	.
CS/C(N)=N/N=C/c1cc(C)ccc1O	7	2	6	3	5	8.6*	122*	38*
C=C1CCC2C(C)(C(=O)O)CCCC2(C)C1CCC(CO)CCO (stereo not drawn)	.	-5	.	.	.	-1	.	.
CC(=O)N(C1CC(C)C(C#N)(C#N)C1(C#N)C#N)N(C)C (stereo not drawn)	-5	-3	-6	6	3	9.9*	-99	-31
OC(c1ccc(Cl)c(Cl)c1)c1ncc(-c2ccccc2C(F)(F)F)[nH]1 (stereo not drawn)	.	-5	.	.	.	-1	.	.
CN1CCN(S(=O)(=O)c2ccc(-c3ccc(Cl)cc3)cc2)CC1	3	-3	?	1	-2	13*	46*	13*
N/C(=N\OC(=O)c1cccs1)c1ccccc1	-5	-12	-6	3	-6	7.7*	99*	28*
COc1cc(/C=N/Nc2ccccn2)ccc1OCC(C)C	-1	22	5	4	-7	7.8*	87*	38*
CSC1=C(C#N)C(c2ccccc2C)C(C#N)=C(N)N1 (stereo not drawn)	-7	10	34	0	-1	11*	25*	15*
CCOC(=O)/C=C1/SCC(=O)N1CC(=O)c1ccc[nH]1	.	0	.	.	.	2	.	.
Cn1c(=O)c2[nH]c(C3CC3)nc2n(C)c1=O	.	-3	.	.	.	1	.	.
SMILES	proCasp7 act	Neddylation inh	Calb FLC	HIF act	proCasp3 act	GAA850 FXN act	GAA30 counter	GAA850 confirm
CCc1ccc(C(=O)Cn2ncc(Cl)c(Cl)c2=O)cc1	-8	-357	21	4	-11	8.5*	15	15*
COc1ccc(-c2nc(-c3ccc(O)cc3O)cs2)cc1OC	.	-28	?	4	.	8.7*	75*	36*
O=C(Cn1ncc(Cl)c(Cl)c1=O)N1CCN(Cc2ccccc2)CC1	.	-128	1	-8	.	-2	.	.
COc1ccc(-n2c(=S)[nH]c3cc(C(=O)Nc4ccc(OC)c(OC)c4)ccc3c2=O)cc1	5	-9	7	-1	-2	11*	8	6
CCOC(=O)C1CCCN(C(=O)c2cc(OC)ccc2Br)CC1 (stereo not drawn)	.	-2	.	.	.	0	.	.
COc1ccc(C(=O)/C=C/c2ccccc2)c(O)c1	-13	0	0	3	-2	3	.	.
Cc1cccc(C2=NN(c3ccccc3)[C@H](CO)[C@H]2c2ccc(Cl)cc2)c1	9	.	.	.	19	-1	.	.
CCCCCCCc1c(C)nc(N2CCOCC2)[nH]c1=O	10	3	-20	0	1	1	.	.
Cc1cccnc1Nc1nc(-c2ccc(O)c(O)c2)cs1	-27	-16	-4	3	-17	14*	107*	50*
COc1ccc(-c2nnc(N(C)C(=O)c3ccno3)s2)cc1	4	.	-5	1	-6	12*	99*	30*
CC(=O)c1[nH]c(C)c(C(=O)N2CCCC(Nc3ccc(C(C)C)cc3)C2)c1C (stereo not drawn)	.	-3	-5	-9	.	1	.	.
Cc1cccc(/C=C/C(=O)c2ccc([N+](=O)[O-])o2)c1	-9	-192	7	2	-7	11*	-113	-34
